# Calls of active or inactive are those of the source. No cut-off for these calls is given here.
# System: L6
# Assay: Stimulation of [3H]2-deoxyglucose uptake in rat L6 cells at 10 uM incubated for 16 hrs by scintillation counting method
# Format: functional, cell-based
# Outline: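 L6 myotubes incubated with the compound […]; insulin at 100 nM for 20 min served as the positive control. Uptake of ³H-2-deoxyglucose measured and expressed as fold stimulation relative to the control condition.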
structure (smiles),measurement,value
COC(=O)c1c(SC)cc(-c2ccc3ccc4cccc5ccc2c3c45)c2c1-c1cn(-c3ccccc3)nc1CC2,Activity,inactive

# Source: ChEMBL document CHEMBL4138048, “Synthesis of substituted 2H-benzo[e]indazole-9-carboxylate as a potent antihyperglycemic agent that may act through IRS-1, Akt and GSK-3β pathways” (Medchemcomm, 2017)
